For one experiment, the system named is CHO. The experiment is described as follows: In vitro cytotoxicity against CHO cells was determined using MTT colorimetric assay. The format is functional, cell-based. As to conditions: Cricetulus griseus. The procedure, abridged:
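Chinese hamster ovary cells; MTT colorimetric read-out. Compounds dissolved as 2 mg/mL stocks in water, then diluted in medium as six serial 10-fold dilutions, final 100 µg/mL to 1 ng/mL. Emetine dihydrochloride as positive control. IC50 from nonlinear dose–response curve fitting; mean ± standard deviation of two independent experiments, each in triplicate.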

Experiment [1] has as its system Ferriprotoporphyrin IX.
In experiment [2] the test system is Ferriprotoporphyrin IX. The source holds these as a separate data set.

Structures can show the parent of a compound that is named as a salt.

As to `CC[C@H]1CN2CCc3cc(OC)c(OC)cc3[C@@H]2C[C@@H]1C[C@H]1NCCc2cc(OC)c(OC)cc21` [EMETINE HYDROCHLORIDE], the IC50 with CHO worked out at 139 nM.

Compound `O=[N+]([O-])c1cc2cccnc2c2ncccc12` came in with a Log K with Ferriprotoporphyrin IX [1] of 2.88. Regarding `Cc1ccnc(-c2cc(C)ccn2)c1`, in the experiment on Ferriprotoporphyrin IX [2], the “Log K” value was “No association”.

Compound `Cc1cnc2c(ccc3c(C)c(C)cnc32)c1C` yielded a Log K with Ferriprotoporphyrin IX [1] of 3.32. In turn, `Clc1cc2cccnc2c2ncccc12` returned a Log K in the experiment on Ferriprotoporphyrin IX [1] of 3.01. With `O=C(NC(=S)N(CCO)CCO)c1ccccc1`, in the experiment on Ferriprotoporphyrin IX [2], the “Log K” value was “No association”. As to `Cc1ccnc2c1ccc1cccnc12`, the Log K in the experiment with Ferriprotoporphyrin IX [1] was found to be 3.22. As for `Cc1cc2cccnc2c2ncccc12`, in the experiment with Ferriprotoporphyrin IX [1], the Log K stood at 2.93. Regarding `c1ccc(-c2ccccn2)nc1`, the “Log K” value in the experiment on Ferriprotoporphyrin IX [2] is “No association”. As to `CCN(CC)CCN(CCN(CC)CC)C(=S)NC(=O)c1ccccc1`, the Log K in the experiment on Ferriprotoporphyrin IX [1] is 1.93.

A word on the IC50: it is the midpoint of a concentration-inhibition curve. Low readings indicate greater potency, high ones weaker potency.

The record behind these values is ChEMBL document CHEMBL1149189, “In vitro antimalarial activity of a series of cationic 2,2'-bipyridyl- and 1,10-phenanthrolineplatinum(II) benzoylthiourea complexes” (J Med Chem, 2004).
